For 3 compounds, Activity, Systolic arterial pressure and Diastolic arterial pressure results are on record in ChEMBL document CHEMBL4334422, “Toxicities and beneficial protection of H2S donors based on nonsteroidal anti-inflammatory drugs” (Medchemcomm, 2019).

Activity calls are given as the source filed them. The calls are words filed in the database; no cut-off is given here.

Data set [1] in a line: Cardiotoxicity in SHR rat assessed as thin myocardial fiber formation at 10 mg/kg, ip administered for 14 days by H and E staining based microscopic assay. The format is toxicity, organism-based. Particulars: in vivo, 336 h. In a few lines:
(§1)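 SHRs were given 10 mg·kg⁻¹ intraperitoneally per day for 14 consecutive days, with an ibuprofen comparator and a normal control. Myocardial tissue was then removed. Sections were HE-stained for light microscopy and also examined by transmission electron microscopy at 6000, 10000 and 20000-fold.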

For data set [2], the system named is Rattus norvegicus. As to the kind of experiment: Cardioprotective activity in SHR rat assessed as change in myocardial disk dissociation at 10 mg/kg, ip administered for 14 days by TEM analysis. The class given is functional, organism-based. In a few lines:
as §1

Data set [3] relates to Rattus norvegicus. The experiment in a line: Antihypertensive activity in spontaneously hypertensive Wistar kyoto rat assessed as reduction in systolic arterial pressure at 10 mg/kg, ip administered for 6 hrs and measured every 30 mins post treatment by tail-cuff method. The class given is functional. In a few lines:
(§2)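 Male SHRs (8 weeks, 300 ± 25 g; 6 per group), given compound intraperitoneally once daily at 8 am in 0.5% (w/v) sodium carboxymethyl cellulose/DMSO 3/1 (v/v), 2 mL·kg⁻¹. Vehicle-treated SHR and WKY controls. SBP, DBP and heart rate were measured by tail-cuff on awake, restrained rats before dosing, then every 30 min for 6 h. Values are mean ± SD of four independent experiments.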

For data set [4], the system named is Rattus norvegicus. The experiment in a line: Antihypertensive activity in ip dosed spontaneously hypertensive Wistar kyoto rat assessed as reduction in diastolic arterial pressure administered for 6 hrs and measured every 30 mins post treatment by tail-cuff method. The format is functional, organism-based. In a few lines: as §2
The next data set relates to H9c2. As to the kind of experiment: Cytoprotective activity against H2O2-induced toxicity in rat H9c2 cells assessed as increase in cell repair at 10 to 80 uM pretreated with compound followed by H2O2 addition and measured after 1 to 8 hrs by giemsa staining based microscopic method. The class given is functional. In a few lines: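 H9c2 cells were injured with H₂O₂ (400 µM) for 1, 4 or 8 h to give light, medium and heavy damage, in the presence of compound at 10–80 µM. Acetaminophen or ibuprofen served as controls. Viability was measured as mean ± SD of three experiments. SOD and MDA contents were measured as mean ± SD of four experiments. Morphology was assessed by Giemsa staining under light microscopy.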

Data set [5] deals with Rattus norvegicus. As to the kind of experiment: Antihypertensive activity in spontaneously hypertensive Wistar kyoto rat assessed as reduction in diastolic arterial pressure at 10 mg/kg, ip administered for 6 hrs and measured every 30 mins post treatment by tail-cuff method. The class given is functional. In a few lines:
as §2

Data set [6] relates to Rattus norvegicus. The experiment in a line: Antihypertensive activity in spontaneously hypertensive Wistar kyoto rat assessed as reduction in systolic arterial pressure at 40 mg/kg, ip administered for 6 hrs and measured every 30 mins post treatment by tail-cuff method. The class given is functional. In a few lines:
as §2

The test system of data set [7] is Rattus norvegicus. As to the kind of experiment: Antihypertensive activity in spontaneously hypertensive Wistar kyoto rat assessed as reduction in diastolic arterial pressure at 40 mg/kg, ip administered for 6 hrs and measured every 30 mins post treatment by tail-cuff method. The format is functional. In a few lines:
as §2

Data set [8] has as its system Rattus norvegicus. As to the kind of experiment: Cardioprotective activity in SHR rat assessed as neatly arrange myofibrils at 10 mg/kg, ip administered for 14 days by TEM analysis. The format is functional, organism-based. In a few lines: as §1
The subject of data set [9] is Rattus norvegicus. As to the kind of experiment: Antihypertensive activity in spontaneously hypertensive Wistar kyoto rat assessed as reduction in systolic arterial pressure at 20 mg/kg, ip administered for 6 hrs and measured every 30 mins post treatment by tail-cuff method. The format is functional. In a few lines: as §2
A short description of data set [10]: Cardiotoxicity in SHR rat assessed as neatly arranged myocardial fibers at 10 mg/kg, ip administered for 14 days by H and E staining based microscopic assay. The format is toxicity, organism-based. As to conditions: in vivo, 336 h. In a few lines: as §1
The nature of data set [11]: Toxicity in Wistar kyoto rat assessed as hepatic sinus congestion at 10 mg/kg, ip administered for 14 days by H and E staining based assay. The class given is organism-based. As to conditions: in vivo, 336 h. In a few lines:
(§3)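 WKY rats were given 10 mg·kg⁻¹ intraperitoneally daily for 14 days, with vehicle-treated controls. Liver and kidney were collected and fixed in 4% glutaraldehyde. Tissue was examined after HE staining by light microscopy and by transmission electron microscopy at 6000, 10000 and 20000-fold.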

Data set [12] in a line: Toxicity in Wistar kyoto rat assessed as intact hepatic lobule structure at 10 mg/kg, ip administered for 14 days by H and E staining based assay. The class given is organism-based. Particulars: in vivo, 336 h. In a few lines:
(§4)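 WKY rats were dosed intraperitoneally at 10 mg/kg daily for 14 days, using the 10% 1,3-propanediol vehicle, with a vehicle control group. Liver and kidney were collected and fixed immediately in 4% glutaraldehyde. Sections were stained with haematoxylin and eosin and scored for structural change under light microscopy.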

A short description of data set [13]: Toxicity in Wistar kyoto rat assessed as congestion in renal tissue at 10 mg/kg, ip administered for 14 days by H and E staining based assay. The class given is organism-based. As to conditions: in vivo, 336 h. In a few lines:
as §3

Data set [14] is described as follows: Toxicity in Wistar kyoto rat assessed as visible gaps in hepatocytes at 10 mg/kg, ip administered for 14 days by H and E staining based assay. The format is organism-based. Particulars: in vivo, 336 h. In a few lines: as §4
The nature of data set [15]: Toxicity in Wistar kyoto rat assessed as central venous in liver at 10 mg/kg, ip administered for 14 days by H and E staining based assay. The class given is organism-based. Particulars: in vivo, 336 h. In a few lines: as §3
Data set [16] can be described thus: Toxicity in Wistar kyoto rat assessed as swollen hepatocytes at 10 mg/kg, ip administered for 14 days by H and E staining based assay. The class given is organism-based. As to conditions: in vivo, 336 h. In a few lines:
as §4

Data set [17] in a line: Toxicity in Wistar kyoto rat assessed as loose cytoplasm in kidney tissue at 10 mg/kg, ip administered for 14 days by H and E staining based assay. The class given is organism-based. As to conditions: in vivo, 336 h. In a few lines:
as §4

Data set [18] in a line: Toxicity in Wistar kyoto rat assessed as light staining in cytoplasm of liver tissue at 10 mg/kg, ip administered for 14 days by H and E staining based assay. The format is organism-based. Particulars: in vivo, 336 h. In a few lines:
as §4

Data set [19] in a line: Toxicity in Wistar kyoto rat assessed as abnormal nuclear morphology in liver tissue at 10 mg/kg, ip administered for 14 days by TEM assay. The class given is organism-based. As to conditions: in vivo, 336 h. In a few lines: as §3
The nature of data set [20]: Toxicity in Wistar kyoto rat assessed as stromal hyperplasia at 10 mg/kg, ip administered for 14 days by TEM assay. The format is organism-based. Particulars: in vivo, 336 h. In a few lines:
(§5)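 After 14 days of daily intraperitoneal dosing at 10 mg/kg in WKY rats, with vehicle controls, liver and kidney were fixed in 4% glutaraldehyde. Ultrastructure was examined by transmission electron microscopy at 6000-, 10000- and 20000-fold magnification.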

Data set [21] can be described thus: Toxicity in Wistar kyoto rat assessed as reduction in intestinal mucosal congestion symptoms at 10 mg/kg, ip administered for 14 days by H and E staining based optical microscopic method. The format is organism-based. Particulars: in vivo, 336 h. In a few lines:
(§6)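 WKY rats, 3 per group, were dosed for 14 days, with the compound at 10 mg/kg per dose and the ibuprofen comparator at 6.1 mg/kg. Rats were anaesthetised with ether and killed by cervical dislocation. Stomach and intestine were sectioned at 5-10 µm, stained with haematoxylin and eosin, and examined by optical microscopy.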

A short description of data set [22]: Toxicity in Wistar kyoto rat assessed as swollen glomerular endothelial cells at 10 mg/kg, ip administered for 14 days by TEM assay. The class given is organism-based. Particulars: in vivo, 336 h. In a few lines:
as §5

Data set [23] is described as follows: Cardiotoxicity in SHR rat assessed as myocardial fibers thickening at 10 mg/kg, ip administered for 14 days by H and E staining based microscopic assay. The class given is toxicity, organism-based. As to conditions: in vivo, 336 h. In a few lines:
as §1

A short description of data set [24]: Toxicity in Wistar kyoto rat assessed as swollen gastric cell at 10 mg/kg, ip administered for 14 days by H and E staining based optical microscopic method. The format is organism-based. As to conditions: in vivo, 336 h. In a few lines: as §6
Data set [25] can be described thus: Toxicity in Wistar kyoto rat assessed as increase in lipid droplets in cytoplasm in liver tissue at 10 mg/kg, ip administered for 14 days by TEM assay. The format is organism-based. As to conditions: in vivo, 336 h. In a few lines:
as §5

Data set [26] can be described thus: Toxicity in Wistar kyoto rat assessed as chromatin edge collection in liver tissue at 10 mg/kg, ip administered for 14 days by TEM assay. As to conditions: in vivo, 336 h. The format is organism-based. In a few lines:
as §3

Data set [27] can be described thus: Toxicity in Wistar kyoto rat assessed as increase in heterochromatin in liver tissue at 10 mg/kg, ip administered for 14 days by TEM assay. Particulars: in vivo, 336 h. The class given is organism-based. In a few lines: as §5

`CC(=O)Nc1ccc(OC(=O)CCCCC2CCSS2)cc1` (stereo not drawn): the Activity result in data set [1] was “Active”; in the data set with Rattus norvegicus [4] it was “Dose-dependent effect”; with Rattus norvegicus [6] it was 115.3 mmHg; with Rattus norvegicus [7], 99.4 mmHg; in the data set on Rattus norvegicus [9], 127.6 mmHg; in data set [10], “Non-Toxic”. The outcome in the data set on Rattus norvegicus [2], in the data set on H9c2 and with Rattus norvegicus [8] was Active. Further, the Systolic arterial pressure in the data set with Rattus norvegicus [3] is listed as 139.1 mmHg. Also, the Diastolic arterial pressure in the data set on Rattus norvegicus [5] is given as 113.8 mmHg.

On to `CC(C)Cc1ccc(C(C)C(=O)Oc2ccc(-c3cc(=S)ss3)cc2)cc1` (stereo not drawn), for which the Activity entry in data set [11] is on record as “Toxic”; in data set [12] it was “Non-Toxic”; in data set [13], “Toxic”; in data set [14], “Toxic”; in [15], “Toxic”; with Rattus norvegicus [6] it was 135.1 mmHg. In addition, the Activity in the data set on Rattus norvegicus [7] is 112.4 mmHg; in [16], “Toxic”; in [17], “Toxic”; in the data set on Rattus norvegicus [9], 136.7 mmHg; in data set [18], “Toxic”. Also, the Systolic arterial pressure in the data set on Rattus norvegicus [3] is recorded as 142.9 mmHg. Further, in the data set on Rattus norvegicus [5], the Diastolic arterial pressure is 116.3 mmHg.

Regarding `CC(C)Cc1ccc(C(C)C(=O)Oc2ccc(C(N)=S)cc2)cc1` (stereo not drawn), the Activity entry was “Active” in data set [1]; “Toxic” in [19]; “Toxic” in data set [11]; “Toxic” in [20]; “Non-Toxic” in data set [12]; “Non-Toxic” in data set [21]. Besides, the Activity result in the data set on Rattus norvegicus [4] is “Dose-dependent effect”; in [22], “Toxic”; in [14], “Toxic”; in data set [15] it was “Toxic”; in [23], “Active”; in data set [24] it was “Non-Toxic”. Also, the Activity result in [16], in [17], in [25], in data set [26], in data set [27] and in [18] was “Toxic” in each case. In addition, in data set [10], the Activity entry is reported as “Non-Toxic”.
